Source: the M2OR odorant receptor database

Tests used:
Conditions in all cases: stereoisomer not certain
[1] = molecular target: T1, UniProt E9PZ66
T1 sequence (whole entry): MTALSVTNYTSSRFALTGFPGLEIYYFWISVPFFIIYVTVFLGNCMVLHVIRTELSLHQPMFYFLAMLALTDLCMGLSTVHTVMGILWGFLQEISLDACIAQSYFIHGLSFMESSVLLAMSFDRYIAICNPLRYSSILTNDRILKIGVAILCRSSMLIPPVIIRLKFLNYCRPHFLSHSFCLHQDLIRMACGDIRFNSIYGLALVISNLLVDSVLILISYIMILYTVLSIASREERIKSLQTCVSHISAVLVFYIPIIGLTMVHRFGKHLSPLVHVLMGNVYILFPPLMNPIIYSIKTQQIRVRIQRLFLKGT
Method in brief: (§1)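 Whether a receptor–molecule pair is responsive (active) rests on the original authors' judgment that its measured signal was statistically different from baseline. Pairs without that judgment are non-responsive (inactive). Sources used varied assay methods, commonly transient luciferase assays in mammalian cell lines.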

[2] = molecular target: T2, UniProt E9Q4X7
T2 sequence (whole entry): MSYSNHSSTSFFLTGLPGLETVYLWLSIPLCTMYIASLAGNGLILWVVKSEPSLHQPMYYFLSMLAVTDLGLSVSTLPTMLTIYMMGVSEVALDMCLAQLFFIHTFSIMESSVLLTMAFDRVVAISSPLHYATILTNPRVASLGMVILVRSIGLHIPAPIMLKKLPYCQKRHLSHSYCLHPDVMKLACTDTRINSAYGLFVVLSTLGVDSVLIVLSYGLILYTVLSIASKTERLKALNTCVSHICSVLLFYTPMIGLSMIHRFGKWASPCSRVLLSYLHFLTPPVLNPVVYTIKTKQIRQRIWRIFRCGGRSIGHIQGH
Method in brief: as §1

[3] = molecular target: T3, UniProt E9Q546
T3 sequence (whole entry): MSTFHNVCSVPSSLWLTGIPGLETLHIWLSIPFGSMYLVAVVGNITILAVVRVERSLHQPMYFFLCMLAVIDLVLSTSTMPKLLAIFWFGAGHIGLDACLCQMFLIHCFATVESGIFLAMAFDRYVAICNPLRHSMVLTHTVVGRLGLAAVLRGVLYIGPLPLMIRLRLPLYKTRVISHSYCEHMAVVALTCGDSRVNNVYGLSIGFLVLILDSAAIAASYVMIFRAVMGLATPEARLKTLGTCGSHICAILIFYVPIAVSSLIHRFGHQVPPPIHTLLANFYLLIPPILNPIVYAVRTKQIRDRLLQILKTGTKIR
Method in brief: as §1

[4] = molecular target: T4, UniProt E9Q6Z7
T4 sequence (whole entry): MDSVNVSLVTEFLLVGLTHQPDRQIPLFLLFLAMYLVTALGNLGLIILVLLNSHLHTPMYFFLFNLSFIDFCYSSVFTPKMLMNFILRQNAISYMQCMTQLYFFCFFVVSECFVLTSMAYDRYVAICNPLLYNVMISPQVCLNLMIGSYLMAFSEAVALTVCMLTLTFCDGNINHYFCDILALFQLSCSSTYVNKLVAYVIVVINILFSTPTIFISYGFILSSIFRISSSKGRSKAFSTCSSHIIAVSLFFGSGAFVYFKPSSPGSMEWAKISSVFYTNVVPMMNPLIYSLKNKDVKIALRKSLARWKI
Method in brief: as §1

[5] = molecular target: T5, UniProt K7N609
T5 sequence (whole entry): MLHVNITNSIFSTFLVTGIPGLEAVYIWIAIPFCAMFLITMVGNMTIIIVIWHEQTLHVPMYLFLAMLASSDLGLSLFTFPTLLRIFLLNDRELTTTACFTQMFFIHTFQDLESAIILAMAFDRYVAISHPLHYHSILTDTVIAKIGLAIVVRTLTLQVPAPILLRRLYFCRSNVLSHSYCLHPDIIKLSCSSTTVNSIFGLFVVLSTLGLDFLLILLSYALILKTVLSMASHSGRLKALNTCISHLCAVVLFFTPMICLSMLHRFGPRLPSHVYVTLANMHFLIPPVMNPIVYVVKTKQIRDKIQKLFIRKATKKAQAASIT
Method in brief: as §1

[6] = molecular target: T6, UniProt E9QAT7
T6 sequence (whole entry): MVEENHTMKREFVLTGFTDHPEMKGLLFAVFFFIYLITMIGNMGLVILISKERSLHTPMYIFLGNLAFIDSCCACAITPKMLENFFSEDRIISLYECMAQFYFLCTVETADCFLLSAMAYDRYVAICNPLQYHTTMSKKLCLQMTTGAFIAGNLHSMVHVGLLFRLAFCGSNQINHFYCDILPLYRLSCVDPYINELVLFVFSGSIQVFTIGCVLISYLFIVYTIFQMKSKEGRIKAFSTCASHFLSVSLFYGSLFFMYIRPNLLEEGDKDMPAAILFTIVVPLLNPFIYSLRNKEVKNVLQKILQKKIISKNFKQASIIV
Method in brief: as §1

[7] = molecular target: UniProt E9Q891
Method in brief: as §1

[8] = molecular target: UniProt K7N5T5
Method in brief: as §1

Measured: odorant receptor agonist call;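 further: active if original authors judged signal statistically different from baseline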

Sequence of UniProt K7N5T5 (K7N5T5 as listed by the source): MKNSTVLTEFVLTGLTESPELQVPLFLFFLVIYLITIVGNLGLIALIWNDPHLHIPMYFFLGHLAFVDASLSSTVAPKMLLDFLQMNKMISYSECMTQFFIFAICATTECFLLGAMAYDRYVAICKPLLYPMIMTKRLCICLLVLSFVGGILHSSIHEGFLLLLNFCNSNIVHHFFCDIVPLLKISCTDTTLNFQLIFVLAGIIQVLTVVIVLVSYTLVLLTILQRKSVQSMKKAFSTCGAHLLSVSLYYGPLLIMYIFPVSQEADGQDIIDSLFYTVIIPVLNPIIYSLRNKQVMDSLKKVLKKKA
Sequence of UniProt E9Q891 (E9Q891 as listed by the source): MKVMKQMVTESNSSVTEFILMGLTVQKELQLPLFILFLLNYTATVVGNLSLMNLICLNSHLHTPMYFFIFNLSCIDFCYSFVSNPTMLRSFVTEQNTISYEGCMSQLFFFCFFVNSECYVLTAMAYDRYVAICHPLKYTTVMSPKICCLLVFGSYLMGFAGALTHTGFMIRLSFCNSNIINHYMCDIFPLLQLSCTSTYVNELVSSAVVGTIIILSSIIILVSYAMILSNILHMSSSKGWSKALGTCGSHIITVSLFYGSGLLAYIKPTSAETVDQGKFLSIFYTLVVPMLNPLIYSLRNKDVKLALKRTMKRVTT

CCC(=O)C(=O)CC
inactive: [1] | [2] | [3] | [4] | [5]

C=CC(=C)CCC=C(C)C
inactive: [1] | [2] | [3] | [4]

CCCCCOC(=O)CC
inactive: [1] | [2] | [3] | [4]

Cc1ccc2c(c1)OCC(=O)CO2
inactive: [1] | [2] | [3] | [4]

Cc1ccc(C(C)C)c(O)c1
inactive: [1] | [2] | [3] | [4]

CC=CC(=O)C1=C(C)CCCC1(C)C
inactive: [1] | [2] | [3] | [4]

CCc1ccc(O)cc1
inactive: [1] | [2] | [3] | [4]

CCCC(=O)C(C)=O
inactive: [1] | [2] | [3] | [4] | [5]

c1ccccc1
inactive: [1] | [2] | [3] | [4] | [5]

COc1nccnc1C(C)C
inactive: [1] | [2] | [3] | [4] | [6]

O=C1CCOc2ccccc21
inactive: [1] | [2] | [3] | [4] | [8] | [5]
active: [7]

CCCC(C)C(=O)OCC (stereo not drawn)
inactive: [1] | [2] | [3] | [4]

Cc1ccc(C(C)C)cc1
inactive: [1] | [2] | [3] | [4]

CC(C)=CCCC(C)=CCOC(=O)C(C)C
inactive: [1] | [2] | [3] | [4]

CC(C)CS
inactive: [1] | [2] | [3] | [4]

CC(C)=C1CCC(C)CC1=O (stereo not drawn)
inactive: [1] | [2] | [3] | [4]

CC(C)=CCCC(C)=CCO
inactive: [1] | [2] | [3] | [4] | [5]

CCOC(=O)C(C)C
inactive: [1] | [2] | [3] | [4] | [5]

O=C(c1ccccc1)c1ccccc1
inactive: [1] | [2] | [3] | [4] | [5]

CCCCOC=O
inactive: [1] | [2] | [3] | [4] | [5]

O=C1Cc2ccccc2O1
inactive: [1] | [2] | [3] | [4] | [5]

COc1cc(C(=O)O)ccc1O
inactive: [1] | [3] | [4]
active: [2] | [5]

CCCCOC(=O)C(C)OC(=O)CCC (stereo not drawn)
inactive: [3] | [5]

CC(C)=CCCC(C)CCO (stereo not drawn)
inactive: [1] | [2] | [3] | [4] | [5]

CCCCCCCCCCO
inactive: [1] | [2] | [3] | [4] | [5]

CCCCCCCCCC(=O)[O-].[H+]
inactive: [1] | [2] | [4] | [5]
active: [3]
